The values below come from ChEMBL document CHEMBL1142300, “4-Aminopyrimidine tetrahydronaphthols: a series of novel vanilloid receptor-1 antagonists with improved solubility properties” (Bioorg Med Chem Lett, 2008).

Data set [1] can be described thus: AUC in rat at 5 mg/kg, po. In kind it is ADME, organism-based. Also noted: dose 5 mg/kg, route oral. Particulars: plasma.
Data set [2] can be described thus: Bioavailability in rat at 5 mg/kg, po. In kind it is ADME, organism-based. Particulars: in vivo.
Data set [3] can be described thus: Solubility in phosphate buffered saline at pH 7.4. In kind it is physicochemical. The gist of the method: (§1)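 Thermodynamic solubility determined on a high-throughput automated platform in three aqueous media: 0.01 N HCl, phosphate-buffered saline pH 7.4, and simulated intestinal fluid pH 6.8.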
The nature of data set [4]: Solubility in aqueous 0.01 N HCL. Type of data set: physicochemical. The method in brief:
as §1

Data set [5] is described as follows: Solubility in simulated intestinal fluid at pH 6.8. Type of data set: physicochemical. The method in brief: as §1
A short description of data set [6]: AUC in rat at 3 mg/kg, po. Type of data set: ADME, organism-based. Particulars: plasma. Also noted: dose 3 mg/kg, route oral.
Data set [7] addresses Transient receptor potential cation channel subfamily V member 1 (Homo sapiens, UniProt Q8NER1). In words: Antagonist activity at human TRPV1 expressed in CHO cells assessed as inhibition of capsaicin-induced calcium mobilization. Type of data set: functional, cell-based. The method in brief: (§2)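 Inhibition of capsaicin-evoked 45Ca2+ uptake into CHO cells stably expressing human or rat TRPV1; IC50 taken as mean of at least three measurements ± SEM. Compounds were also run separately for agonist activity.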
On the technique in general: Calcium flux is commonly read through the fluorescence of an indicator in the cells.

For data set [8], the target named is Transient receptor potential cation channel subfamily V member 1 (Rattus norvegicus, UniProt O35433). Description: Antagonist activity at rat TRPV1 expressed in CHO cells assessed as inhibition of capsaicin-induced calcium mobilization. In kind it is functional, cell-based. The method in brief:
as §2

Another data set deals with Rattus norvegicus. In words: (§3) Half life in iv dosed rat. Type of data set: ADME, organism-based. Particulars: in vivo.
A short description of data set [9]: as §3. Particulars: in vivo. In kind it is ADME, organism-based.
Data set [10] can be described thus: Clearance in iv dosed rat. Type of data set: ADME, organism-based. Particulars: in vivo.
The mark [11] stands for this setting: aqueous 0.01 N HCl, read-out: Solubility.
Setting [12] is: simulated intestinal fluid, read-out: Solubility.

pIC50: −log10 of the molar value. In brackets after ≈: the same amount, converted by molar mass.

Transient receptor potential cation channel subfamily V member 1 (Homo sapiens, UniProt Q8NER1), sequence (Q8NER1 whole entry): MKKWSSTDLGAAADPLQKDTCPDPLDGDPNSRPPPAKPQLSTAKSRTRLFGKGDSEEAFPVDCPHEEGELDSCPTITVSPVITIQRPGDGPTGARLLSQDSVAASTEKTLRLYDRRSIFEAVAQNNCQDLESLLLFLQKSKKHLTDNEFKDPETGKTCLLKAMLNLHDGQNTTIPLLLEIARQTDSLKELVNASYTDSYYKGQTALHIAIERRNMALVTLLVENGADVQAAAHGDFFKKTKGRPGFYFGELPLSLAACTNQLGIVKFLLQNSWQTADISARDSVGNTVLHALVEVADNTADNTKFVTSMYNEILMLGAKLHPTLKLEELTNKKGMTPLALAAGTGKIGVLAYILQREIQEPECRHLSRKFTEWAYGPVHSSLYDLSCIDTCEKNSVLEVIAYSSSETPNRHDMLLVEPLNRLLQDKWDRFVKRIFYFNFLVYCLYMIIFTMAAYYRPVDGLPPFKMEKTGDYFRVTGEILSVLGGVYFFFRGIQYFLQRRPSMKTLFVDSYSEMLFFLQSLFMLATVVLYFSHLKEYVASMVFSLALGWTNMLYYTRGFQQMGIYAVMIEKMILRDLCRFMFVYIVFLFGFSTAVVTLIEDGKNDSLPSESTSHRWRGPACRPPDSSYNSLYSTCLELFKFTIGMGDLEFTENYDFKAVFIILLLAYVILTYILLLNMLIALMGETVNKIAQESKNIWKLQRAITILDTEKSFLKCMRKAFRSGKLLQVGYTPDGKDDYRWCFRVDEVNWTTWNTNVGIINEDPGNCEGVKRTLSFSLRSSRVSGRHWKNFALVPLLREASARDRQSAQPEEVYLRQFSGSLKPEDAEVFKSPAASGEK
Transient receptor potential cation channel subfamily V member 1 (Rattus norvegicus, UniProt O35433), sequence (O35433 whole entry): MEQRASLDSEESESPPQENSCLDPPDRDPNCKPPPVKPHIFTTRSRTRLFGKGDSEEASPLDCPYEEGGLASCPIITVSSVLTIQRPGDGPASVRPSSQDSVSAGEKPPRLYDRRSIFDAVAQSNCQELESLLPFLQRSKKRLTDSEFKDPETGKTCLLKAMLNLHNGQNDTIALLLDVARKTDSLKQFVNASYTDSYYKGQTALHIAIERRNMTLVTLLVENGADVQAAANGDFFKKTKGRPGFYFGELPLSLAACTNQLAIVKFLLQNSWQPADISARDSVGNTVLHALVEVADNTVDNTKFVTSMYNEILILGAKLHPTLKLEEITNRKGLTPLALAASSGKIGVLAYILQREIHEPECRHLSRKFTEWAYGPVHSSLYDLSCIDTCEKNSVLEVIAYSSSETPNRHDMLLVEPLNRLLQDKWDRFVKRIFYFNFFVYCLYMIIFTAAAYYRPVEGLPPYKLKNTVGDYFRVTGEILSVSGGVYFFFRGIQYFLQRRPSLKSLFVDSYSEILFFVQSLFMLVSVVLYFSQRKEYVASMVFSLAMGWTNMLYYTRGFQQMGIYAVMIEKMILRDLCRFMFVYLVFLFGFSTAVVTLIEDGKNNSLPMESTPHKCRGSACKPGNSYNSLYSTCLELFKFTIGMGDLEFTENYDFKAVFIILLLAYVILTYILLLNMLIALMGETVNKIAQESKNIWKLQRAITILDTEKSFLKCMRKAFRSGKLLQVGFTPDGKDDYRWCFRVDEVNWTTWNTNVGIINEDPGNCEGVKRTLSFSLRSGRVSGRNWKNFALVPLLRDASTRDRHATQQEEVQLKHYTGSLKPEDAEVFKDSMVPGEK

One may read the AUC as the area under the concentration-time curve, a measure of exposure. Read a high AUC as more exposure. What is called bioavailability is dose-corrected exposure relative to a reference, in per cent. Read a low bioavailability as little systemic uptake. As to `OC1CCc2c(Cl)ccc(Nc3cc(-c4ccc(C(F)(F)F)cc4)ncn3)c2C1` (centres undefined), the exposure (AUC) in data set [1] came to 3400 ng·h/mL. This molecule also yielded a bioavailability in data set [2] of 34%.

What is called Solubility is the concentration that dissolves in the medium under given conditions. Regarding `CC(=O)Nc1nc2c(Oc3cc(-c4ccc(C(F)(F)F)cc4)ncn3)cccc2s1` [AMG-517], the Solubility is under 0.1 µg/mL in [3] (buffer), under 0.1 µg/mL in [4] (buffer) and 0.66 µg/mL (≈ 1.53 µM) in data set [5] (simulated gi fluid). The same molecule returned an AUC in data set [6] of 5300 ng·h/mL.

Usually pIC50 stands for the negative decadic logarithm of the IC50, by convention in mol/L. Regarding `CSc1cccc(NC(=O)Nc2cccc3ccc(O)cc23)c1`, the negative-log IC50 (pIC50) in [7] is 7.89; in [8] it was 7.46.

Take `OC1CCc2cccc(Nc3cc(-c4ccc(C(F)(F)F)cc4)ncn3)c2C1` (single isomer, unassigned; (+)): the pIC50 was 9.24 in data set [7] and 8.24 in data set [8]. Further, the t1/2 in the data set with Rattus norvegicus turned out to be 1.2 h. Further, the Solubility in data set [3] (buffer) is 5.6 µg/mL (≈ 14.5 µM); in data set [4] (buffer), 180 µg/mL (≈ 467 µM); in data set [5] (simulated gi fluid), 60 µg/mL (≈ 156 µM).

As usually defined, the half-life is how long it takes for the measured level to halve. A higher half-life goes with slow decline. As a reminder, the clearance is the rate of elimination divided by the concentration. Low values mean inefficient removal, high ones efficient removal. Regarding `OC1CCc2cccc(Nc3cc(-c4ccc(C(F)(F)F)cc4)ncn3)c2C1` (single isomer, unassigned; (-)), the pIC50 was 9.21 in data set [7] and 8.26 in data set [8]. Further, the half-life in data set [9] was 0.9 h. The Solubility is 9.1 µg/mL (≈ 23.6 µM) in data set [3] (buffer), 160 µg/mL (≈ 415 µM) in data set [4] (setting [11]) and 85 µg/mL (≈ 221 µM) in [5] (setting [12]). Besides, in data set [10], the clearance was 96.7 mL/min/kg.

In the case of `OC1CCc2c(Br)ccc(Nc3cc(-c4ccc(C(F)(F)F)cc4)ncn3)c2C1` (centres undefined), the negative-log IC50 (pIC50) was 8.68 in data set [7] and 8.02 in data set [8]. The molecule also came in with an exposure (AUC) in data set [1] of 7600 ng·h/mL. This molecule gave a half-life in data set [9] of 5.5 h. The Solubility in [3] (phosphate buffered saline, read-out: Solubility) is 7.7 µg/mL (≈ 16.6 µM); in data set [4] (setting [11]), 7.2 µg/mL (≈ 15.5 µM); in data set [5] (setting [12]), 73 µg/mL (≈ 157 µM). For the same molecule, the clearance in [10] is 6.5 mL/min/kg. In data set [2], this molecule showed a bioavailability of 60%.

As for `OC1CCc2cccc(Nc3cc(-c4ccc(C(F)(F)F)cc4)ncn3)c2C1` (stereo in doubt; 4), the pIC50 in data set [7] was 9.19; in data set [8], 8.51. The Solubility in data set [3] (buffer) turned out to be 23 µg/mL (≈ 59.7 µM); in data set [4] (buffer), 190 µg/mL (≈ 493 µM).
